Source: ChEMBL document CHEMBL1130393, “Antitumor agents. 178. Synthesis and biological evaluation of substituted 2-aryl-1,8-naphthyridin-4(1H)-ones as antitumor agents that inhibit tubulin polymerization” (J Med Chem, 1997)

Tests used:
SK-MEL-5 = assay: In vitro antitumor activity against SK-MEL-5 tumor cell lines; type: functional; conditions: Homo sapiens
Tumor Cell line = assay: In vitro antitumor activity against NCI 's human tumor cell lines; type: functional; conditions: read-out: Average log GI50 (converted)
Method in brief: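 NCI in vitro screen of 60 human tumor cell lines. […] The value is calculated from all cell lines tested.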

Tubulin = Tubulin (Bos taurus, UniProt Q6B856+Q862L2+Q862F3); assay: Inhibition of tubulin polymerization; type: functional
PC-3 = assay: In vitro antitumor activity against PC-3 tumor cell lines; type: functional; conditions: Homo sapiens
CAKI-1 = assay: In vitro antitumor activity against CAKI-1 tumor cell lines; type: functional; conditions: Homo sapiens
MDA-N = assay: In vitro antitumor activity against MDA-N tumor cell lines; type: functional; conditions: Homo sapiens
NCI-H460 = assay: In vitro antitumor activity against NCI-H460 tumor cell lines; type: functional; conditions: Homo sapiens
MDA-MB-435 = assay: In vitro antitumor activity against MDA-MB-435 NCI 's human tumor cell lines; type: functional
OVCAR-3 = assay: In vitro antitumor activity against OVCAR-3 tumor cell lines; type: functional; conditions: Homo sapiens
SF-295 = assay: In vitro antitumor activity against SF-295 tumor cell lines; type: functional; conditions: Homo sapiens
HCT-116 = assay: In vitro antitumor activity against HCT116 tumor cell lines; type: functional; conditions: Homo sapiens
HL-60 = assay: In vitro antitumor activity against HL-60(TB) tumor cell lines; type: functional; conditions: Homo sapiens
U-251 = assay: In vitro antitumor activity against U-251 tumor cell lines; type: functional; conditions: Homo sapiens
Tubulin (Bos taurus) = Tubulin (Bos taurus) (UniProt Q6B856+Q862L2+Q862F3); assay: Inhibition of radiolabeled colchicine binding to tubulin; type: protein assay; set-up: concentration or dose not given beside the values; conditions: concentration not given here
Method in brief: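 Measured by DEAE-cellulose filter binding. The 0.1 mL mixture held bovine brain tubulin 1.0 µM, 1.0 M monosodium glutamate (pH 6.6), 1 mM MgCl2, 0.1 mM GTP, 5.0 µM [3H]colchicine, 5% DMSO and inhibitor at 5.0 µM. It was incubated 20 min at 37 °C, filtered through two DEAE-cellulose papers, washed with water and counted by liquid scintillation.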

| SMILES | GI50 (SK-MEL-5) [nM] | GI50 (Tumor Cell line) [nM] | IC50 (Tubulin) [µM] | GI50 (PC-3) [nM] | GI50 (CAKI-1) [nM] | GI50 (MDA-N) [nM] | GI50 (NCI-H460) [nM] | GI50 (MDA-MB-435) [nM] | GI50 (OVCAR-3) [nM] | GI50 (SF-295) [nM] | GI50 (HCT-116) [nM] | GI50 (HL-60) [nM] | GI50 (U-251) [nM] | inhibition (Tubulin (Bos taurus)) [%] |
| --- | --- | --- | --- | --- | --- | --- | --- | --- | --- | --- | --- | --- | --- | --- |
| Cc1cccc(-c2cc(O)c3c(C)ccnc3n2)c1 | 33.9 | 57.5 | 1.8 | 33.1 | 53.7 | 11 | 36.3 | < 10 | 22.4 | 30.2 | 46.8 | 18.2 | 53.7 |  |
| Cc1cnc2nc(-c3ccc4ccccc4c3)cc(O)c2c1 | 363 | 741 | 2.1 | 407 | 617 | 132 | 398 | 105 | 355 | 550 | 468 | 141 | 468 |  |
| Cc1ccnc2nc(-c3cccc4ccccc34)cc(O)c12 | < 10 | 35.5 | 0.93 | 19.9 | 12 | < 10 | < 10 | < 10 | < 10 | 10.7 | < 10 | < 10 | < 10 | 37 |
| Oc1cc(-c2ccc3ccccc3c2)nc2ncc(Cl)cc12 | 2950 | 5750 | 2.5 | 3090 | 7590 | 1550 | 4070 | 851 | 2630 | 5500 | 3980 | 1780 | 4790 |  |
| Cc1cc(C)c2c(O)cc(-c3ccc4ccccc4c3)nc2n1 | 2190 | 13500 | > 40 | 5500 | 51300 | 3240 | 13200 | 2950 | 20000 | 14800 | 12600 | 3470 | 15800 |  |
| Cc1cc(C)c2c(O)cc(-c3cccc4ccccc34)nc2n1 | 468 | 1050 | 0.78 | 759 | 9550 | 234 | 631 | 191 | 347 | 589 | 380 | 245 | 372 | 15 |
| Cc1cccc(-c2cc(O)c3ccc(C)nc3n2)c1 | 126 | 97.7 | 1.9 | 138 | 427 | 31.6 | 17.8 | 32.4 | 490 | 60.3 | 120 | 26.9 | 200 |  |
| Oc1cc(-c2ccc3ccccc3c2)nc2ncccc12 | 3470 | 8130 | 14 | 10500 | 5620 | 1660 | 3800 | 1780 | 8320 | 9120 | 3800 | 1820 | 4370 |  |
| Cc1ccnc2nc(-c3ccc4ccccc4c3)cc(O)c12 | 437 | 1200 | 1.8 | 1380 | 2400 | 204 | 1050 | 204 | 1290 | 1480 | 427 | 204 | 646 |  |
| Cc1ccc2c(O)cc(-c3ccc4ccccc4c3)nc2n1 | 3310 | 4570 | 5.1 | 2630 | 5370 | 1950 | 3800 | 1580 | 3630 | 3800 | 3980 | 1780 | 4570 |  |
| Cc1cnc2nc(-c3cccc4ccccc34)cc(O)c2c1 | < 10 | 19.1 | 0.55 | < 10 | < 10 | < 10 | < 10 | < 10 | < 10 | < 10 | < 10 | < 10 | < 10 | 46 |
| Cc1cccc(-c2cc(O)c3cc(C)cnc3n2)c1 | 288 | 646 | 1.5 | 309 | 437 | < 10 | 389 | < 10 | 251 | 417 | 407 | 174 | 170 |  |
| Oc1cc(-c2cccc3ccccc23)nc2ncccc12 | < 10 | 35.5 | 1.1 | 17.8 | 15.1 | < 10 | 38.9 | < 10 | < 10 | < 10 | < 10 | < 10 | 10.2 |  |
| Cc1ccc2c(O)cc(-c3cccc4ccccc34)nc2n1 | 13.8 | 66.1 | 0.66 | 30.2 | 6030 | < 10 | 17.4 | < 10 | < 10 | 24 | < 10 | < 10 | 15.5 | 40 |
| Cc1cccc(-c2cc(O)c3c(C)cc(C)nc3n2)c1 | 34700 | 38000 | 2.3 | 31600 | 56200 | 20900 | 44700 | 20000 | 30200 | 64600 | 17800 | 12900 | 53700 |  |
